Yeast tox – Compounds toxic to wild-type S. cerevisiae growth; A595 turbidity, 16 h; growth inhibition, % at 25 µM (by protocol); 30,000 compounds, 0.3% hits; AID 685;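 active means mutant and wild-type yeast strains alike exhibit over 30% growth inhibition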;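 further: 0% = untreated cell controls and 100% = YPD media blanks without cells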
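Test system: Wild-type and eIF2Bepsilon-R284H mutant S. cerevisiae, screened separately | Dosing: Single 25 µM compound dose in 0.2% DMSO | Schedule: 16 h compound exposure during growth at 30 °C | Detection: A595 turbidity | Evaluation: Growth inhibition (%) versus cell controls and blanks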
eIF2B yeast act – eIF2B (yeast) activity modulation | S. cerevisiae eIF2B-epsilon R284H, GCN4-lacZ luminescence | inhibition, % at 25 µM (by protocol) | 27,000 compounds, 0.91% hits | AID 688;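 active means mutant luminescence inhibited past about 50% while wild type luminescence and mutant growth stay under set limits, limit read from the data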
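material = yeast eIF2B-epsilon R284H mutant carrying GCN4–beta-galactosidase fusion | schedule = 16 h growth with compound at 30 °C, 90 min Beta-Glo step | measured by = luminescence and A595 | compound dosing = one concentration, 25 µM, 0.25% DMSO | read-out basis = % inhibition of reporter signal and growth versus controls | buffer or medium = YPD medium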
Active calls of the source: *. Hits are enriched below; roughly 1.1% of the tested compounds scored in any of these assays.

`N#CC1=C(N)SC(N)=C(C#N)C1c1cccc(O)c1` gave Yeast tox 10 and eIF2B yeast act 12.
CCS(=O)(=O)N1CCCC(C(=O)NCc2cccc(OC)c2)C1 (stereo not drawn) was read as Yeast tox 1 and eIF2B yeast act -2.
Screening C=CCOc1ccc(C2NC(=O)NC(C)=C2C(=O)OC)cc1 (stereo not drawn) returned Yeast tox 9 and eIF2B yeast act 11.
For Cc1ccnc2nc(C(=O)NCCc3ccc(F)cc3)nn12 the results were Yeast tox 9 and eIF2B yeast act 2.
Screening CN1CCc2nc(SCCOc3ccccc3)c(C#N)cc2C1 returned Yeast tox 16 and eIF2B yeast act 70*.
Screening CCOC(=O)COc1ccc(S(=O)(=O)N2CCN(C(=O)OCC)CC2)cc1 returned Yeast tox 9 and eIF2B yeast act 11.
`COc1ccccc1CNC(=O)CN(c1ccc(C)cc1)S(=O)(=O)c1c(C)nn(C)c1C` gave Yeast tox 7 and eIF2B yeast act 51*.
`Cc1cc(-c2nn3c(-c4ccccc4)nnc3s2)c2ccccc2n1` gave Yeast tox -5 and eIF2B yeast act 13.
For OC(c1ccccc1)(c1ccc(F)cc1)C(c1ccccc1)N1CCOCC1 (stereo not drawn) the results were Yeast tox -13 and eIF2B yeast act 11.
`c1cncc(-c2nc(Oc3ccc(-c4nnco4)cc3)c3c4c(sc3n2)CCCC4)c1` gave Yeast tox -46 and eIF2B yeast act -25.
Screening CCOC(=O)C1CCCN(CCC(=O)Nc2ccc(C)cc2)C1 (stereo not drawn) returned Yeast tox 18.
For CCc1ccc2c(c1)C1(NN=C(c3ccc(C)cc3)S1)C(=O)N2 (stereo not drawn) the results were eIF2B yeast act 60*.
For Cc1ccc(-c2cn(S(=O)(=O)c3cccc4nsnc34)nc2N)cc1 the results were Yeast tox -1 and eIF2B yeast act 58*.
`Cc1nc2nc(NCc3cccs3)nn2c(C)c1Cl` gave Yeast tox -16 and eIF2B yeast act -5.
Oc1ccccc1-c1cc(-c2ccc3c(c2)OCCO3)n[nH]1 was read as eIF2B yeast act 51*.
CCCOc1ccc(N2C(=O)CC(NCc3ccncc3)C2=O)cc1 (stereo not drawn) was read as Yeast tox -3 and eIF2B yeast act 0.
For NC(=S)N/N=C/c1ccc(-c2ccc(Cl)c(Cl)c2)o1 the results were Yeast tox 30* and eIF2B yeast act 44.
`Cc1nc2c(cnn2-c2ccccc2Cl)c(=O)n1-c1ccc(C(C)C)cc1` gave Yeast tox 3 and eIF2B yeast act 15.
Screening Cc1ccn(C(=O)c2cc3ccccc3oc2=O)n1 returned Yeast tox 3 and eIF2B yeast act 18.
For Cc1cccc(N2CCN(C(=O)CCn3c(=S)[nH]c4cc5c(cc4c3=O)OCO5)CC2C)c1 (stereo not drawn) the results were Yeast tox 1 and eIF2B yeast act 10.
For C=CCn1c(SCC(=O)Nc2sccc2C(N)=O)nc2ccccc2c1=O the results were Yeast tox -12 and eIF2B yeast act 19.
Screening O=S(=O)(c1ccc(N2CCN(CCO)CC2)nc1)N1CCCCC1 returned Yeast tox -5 and eIF2B yeast act 22.
Screening COc1cc(/C=C2\C(=O)N(CCC#N)N=C2C)c(Br)cc1OC(C)C returned Yeast tox -17 and eIF2B yeast act 53*.
`Clc1ccc(Cl)c(-c2ccc(/C=N/c3ncn[nH]3)o2)c1` gave Yeast tox 3 and eIF2B yeast act -26.
`C=CCc1cccc2cc(C(=O)OCC(=O)c3ccccc3)c(=O)oc12` gave Yeast tox -11 and eIF2B yeast act 0.
For Cc1cc(=O)[nH]c(N=N/C(=N/Nc2ccc(O)cc2)c2ccccc2)n1 the results were Yeast tox -1 and eIF2B yeast act 50*.
For COc1cc(C2NC(=O)NC(C)=C2C(=O)OC2CCCC(C)C2)ccc1O (stereo not drawn) the results were Yeast tox 20 and eIF2B yeast act 20.
Screening CCOC(=O)c1cc(S(=O)(=O)N2CCN(C(=O)OCC)CC2)cn1C returned Yeast tox -1 and eIF2B yeast act 67*.
Screening CCC(C)Oc1cccc(OCCCCN2C(=O)NC(C)(C)C2=O)c1 (stereo not drawn) returned Yeast tox -12 and eIF2B yeast act 51*.
`Cc1noc(C)c1CSc1cc(C)c2ccccc2n1` gave Yeast tox 14 and eIF2B yeast act 9.
For CC(Cc1ccccc1)NC(=O)CSc1nc2nc3c(cc2c(=O)n1-c1ccccc1)COC(C)(C)C3 (stereo not drawn) the results were Yeast tox -3 and eIF2B yeast act -10.
Screening O=C(Nc1ccc2c(c1)OCO2)c1noc2c1CCCCC2 returned Yeast tox 2 and eIF2B yeast act 11.
Cc1ccc(O)c(C2=NOC(O)(C(F)(F)F)C2)c1 (stereo not drawn) was read as Yeast tox -5 and eIF2B yeast act 22.
`O=c1c2ccccc2c(C=NCCc2ccccc2)c(O)n1Cc1ccccc1` gave Yeast tox 18 and eIF2B yeast act -12.
Screening Cc1ccc(C)c(N=C2CCCN2Cc2ccccc2)c1C#N returned eIF2B yeast act 57*.
Screening COc1ccccc1NC(=O)c1ccccc1SC returned Yeast tox 5 and eIF2B yeast act 14.
COc1cc(S(=O)(=O)N2CCN=C2c2ccccc2)ccc1F was read as Yeast tox inconclusive and eIF2B yeast act -20.
`Cc1cc(C)cc(NS(=O)(=O)c2ccc3[nH]c(=O)[nH]c3c2)c1` gave Yeast tox 0 and eIF2B yeast act 52*.
For CCOCCCNC(=O)c1c[nH]c2ccc(C)cc2c1=O the results were Yeast tox -3 and eIF2B yeast act 52*.
COc1cc(OC)cc(C(=O)N2CCCc3ccccc32)c1 was read as Yeast tox 2 and eIF2B yeast act 19.
For O=C(O)C1C2C=CC(C2)C1C(=O)NCCCn1ccnc1 (stereo not drawn) the results were Yeast tox -5 and eIF2B yeast act 15.
COc1ccc(Cl)cc1NC(=O)CSc1nc(N2CCCCC2)nc(N2CCCCC2)n1 was read as Yeast tox 1 and eIF2B yeast act -15.
`O=C(O)CN1CCCC1=Nc1ccccc1` gave Yeast tox 8.
COc1ccccc1N(CC(=O)Nc1cc(C)on1)S(=O)(=O)c1cccs1 was read as Yeast tox 4 and eIF2B yeast act 24.
O=C(Nc1ccc2c(c1)CCC2)C1CCCO1 (stereo not drawn) was read as Yeast tox 5 and eIF2B yeast act 21.
O=C(Cc1ccc(F)cc1)N(c1ccc(F)cc1)C1C=CS(=O)(=O)C1 (stereo not drawn) was read as Yeast tox -1 and eIF2B yeast act -26.
Screening O=C(Nc1nc2ccc(Cl)cc2s1)C1CCCO1 (stereo not drawn) returned Yeast tox 30*.
Screening COc1ccccc1NC(=O)c1cc2ccccc2o/c1=N\O returned Yeast tox 9 and eIF2B yeast act 64*.
Nc1nc2ccc(-c3nc4ccccc4o3)cc2s1 was read as Yeast tox 21 and eIF2B yeast act 24.
`Cc1occc1C(=O)N/N=C/c1cnn(C)c1C` gave Yeast tox -5 and eIF2B yeast act 2.
O=C(CCN1CCN(C(=O)c2ccco2)CC1)Nc1ccc(F)cc1 was read as Yeast tox -14 and eIF2B yeast act 69*.

Screens deposited in PubChem by PCMD.
